Published values collected from several papers.
Each line is one published result; the experiments were not run side by side.
Organism: Plasmodium falciparum
Observed: parasite growth

| SMILES | technique | strain | concentration | time | notes | measurement | value |
| --- | --- | --- | --- | --- | --- | --- | --- |
| CCn1cc(-c2nnc(-c3cccnc3)o2)c(=O)c2cc(F)c(N3CCC(C)CC3)cc21 | – | 3D7 | – | 72 h | blood stage | EC50 | > 10000 nM |
| Cc1cccc(C(=O)O)c1NC(=O)c1cccc(-c2ccccc2)c1 | – | NF54 | 2 µM | 48 h | gametocyte | inhibition | 31.8% |
| CN1CCN(S(=O)(=O)c2ccc(-c3ccc4c(Nc5ccc6[nH]nnc6c5)ccnc4c3)cc2)CC1 | – | D6 | – | – | drug-resistant strain, blood stage | EC50 | 27 nM |
| CCNC(=O)c1cn(CC)c2cc(N3CCC(C)CC3)c(F)cc2c1=O | – | 3D7 | – | 72 h | blood stage | EC50 | 477 nM |
| CCN(CC)CCCC(C)Nc1ccnc2cc(Cl)ccc12 (stereo not shown) | – | D6 | – | 72 h | blood stage | IC50 | 0.016 µg/mL |
| CN1CCN(c2ccnc(Nc3ccc4c(Nc5ccc(OCc6cccc(F)c6)c(Cl)c5)ccnc4c3)n2)CC1 | – | D6 | – | – | drug-resistant strain, blood stage | EC50 | 25 nM |
| CCn1cc(-c2nc(C)no2)c(=O)c2cc(F)c(N3CCC(Cc4ccccc4)CC3)cc21 | – | 3D7 | – | 72 h | blood stage | EC50 | 9 nM |
| O=C(Nc1c(F)cccc1C(=O)O)c1ccc(-c2ccccc2)cc1 | SYBR Green | NF54 | 10 µM | 96 h | blood stage | inhibition | 6.4% |
| CN1CCN(S(=O)(=O)c2ccc(-c3ccc4c(Nc5ccnnc5)ccnc4c3)cc2)CC1 | – | D6 | – | – | drug-resistant strain, blood stage | EC50 | 2100 nM |
| O=C(Nc1cc(F)ccc1C(=O)O)c1ccc(-c2ccccc2)cc1 | – | NF54 | 2 µM | 48 h | gametocyte | inhibition | 13.8% |
| CCn1cc(-c2nc(C)no2)c(=O)c2cc(F)c(N3CCC(C)CC3)cc21 | – | 3D7 | – | – | blood stage | EC50 | 7.62 nM |
| c1ccc2sc(-c3ccnc(Nc4ccc(CN5CCC(N6CCCC6)CC5)cc4)n3)cc2c1 | SYBR Green | 3D7 | 1 µM | – | blood stage | inhibition | > 75% |
| CN1CCN(c2ncc(-c3ccc4c(Nc5cnccn5)ccnc4c3)cn2)CC1 | – | D6 | – | – | drug-resistant strain, blood stage | EC50 | 26 nM |
| Cc1ccc(-c2ccccc2C(=O)Nc2c(C)cccc2C(=O)O)cc1 | – | NF54 | 2 µM | 48 h | gametocyte | inhibition | 55% |
| CCN(CC)CCCC(C)Nc1ccnc2cc(Cl)ccc12 (stereo not shown) | – | NF54 | – | – | blood stage | IC50 | 8 nM |
| COc1ccc(Nc2ccnc3cc(Nc4nccc(N5CCN(C)CC5)n4)ccc23)cc1Cl | – | D6 | – | – | drug-resistant strain, blood stage | EC50 | 99 nM |
| CCOC(=O)c1cn(CC)c2cc(N3CCC(C)CC3)c(F)cc2c1=O | – | 3D7 | – | 72 h | blood stage | EC50 | 28 nM |
| O=C(Nc1ccc(F)cc1C(=O)O)c1ccc(-c2ccccc2)cc1 | – | NF54 | 2 µM | 48 h | gametocyte | inhibition | 43.5% |
| COc1ccc(Nc2ccnc3cc(-c4cn[nH]c4)ccc23)cc1Cl | – | D6 | – | – | drug-resistant strain, blood stage | EC50 | 250 nM |
